Laboratory results reported in ChEMBL document CHEMBL3352743, “Chemically accessible hsp90 inhibitor that does not induce a heat shock response” (ACS Med Chem Lett, 2014).
≈ marks a conversion by molar mass, not a printed value. Calls of active or inactive are those of the source. The rule behind the calls is not given here. Peptide text beside a SMILES is read from it.

What was measured:
[1] = Cytotoxicity against human HCT116 cells after 72 hrs by CCK8 assay; assay type: functional, cell-based; conditions: HCT-116, 72 h
[2] = Cytotoxicity against human MIAPaCa2 cells after 72 hrs by CCK8 assay; assay type: functional, cell-based; conditions: MIA PaCa-2, 72 h
[3] = Solubility in 80% EtOH/20% water; assay type: physicochemical
[4] = biological target: Heat shock protein HSP 90-beta (Oryctolagus cuniculus) (UniProt P30947); assay: Inhibition of HSP90 in rabbit reticulocyte lysates at 5 uM […] by firefly luciferase protein re-folding assay; conditions: in the assay text read “2 hrs” for “5 hrs”
Summary of the method: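 Denatured firefly luciferase incubated for 2 h in rabbit reticulocyte lysate pretreated with compound. Refolding read as luciferase activity relative to control. Mean ± SEM, n = 3.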

[5] = Reduction in HSF1 protein expression in human HCT116 cells at IC50 level by western blotting method; assay type: functional, cell-based; conditions: HCT-116
[6] = Reduction in HSP90 protein expression in human HCT116 cells at IC50 level by western blotting method; assay type: functional, cell-based; conditions: HCT-116
[7] = Reduction in HSP70 protein expression in human HCT116 cells at IC50 level by western blotting method; assay type: functional, cell-based; conditions: HCT-116
[8] = Reduction in HSP40 protein expression in human HCT116 cells at IC50 level by western blotting method; assay type: functional, cell-based; conditions: HCT-116
[9] = Reduction in HSP27 protein expression in human HCT116 cells at IC50 level by western blotting method; assay type: functional, cell-based; conditions: HCT-116
[10] = Reduction in HSF1 protein expression in human MIAPaCa2 cells at IC50 level by western blotting method; assay type: functional, cell-based; conditions: MIA PaCa-2
[11] = Reduction in HSP90 protein expression in human MIAPaCa2 cells at IC50 level by western blotting method; assay type: functional, cell-based; conditions: MIA PaCa-2
[12] = Reduction in HSP70 protein expression in human MIAPaCa2 cells at IC50 level by western blotting method; assay type: functional, cell-based; conditions: MIA PaCa-2
[13] = Reduction in HSP40 protein expression in human MIAPaCa2 cells at IC50 level by western blotting method; assay type: functional, cell-based; conditions: MIA PaCa-2
[14] = Reduction in HSP27 protein expression in human MIAPaCa2 cells at IC50 level by western blotting method; assay type: functional, cell-based; conditions: MIA PaCa-2
[15] = Reduction in HSF1 protein expression in human HCT116 cells at 50 uM by western blotting method relative to untreated control; assay type: functional, cell-based; conditions: HCT-116
[16] = Reduction in HSP90 protein expression in human HCT116 cells at 50 uM by western blotting method relative to untreated control; assay type: functional, cell-based; conditions: HCT-116
[17] = Reduction in HSP70 protein expression in human HCT116 cells at 50 uM by western blotting method relative to untreated control; assay type: functional, cell-based; conditions: HCT-116
[18] = Reduction in HSP40 protein expression in human HCT116 cells at 50 uM by western blotting method relative to untreated control; assay type: functional, cell-based; conditions: HCT-116
[19] = Reduction in HSP27 protein expression in human HCT116 cells at 50 uM by western blotting method relative to untreated control; assay type: functional, cell-based; conditions: HCT-116
[20] = Reduction in HSF1 protein expression in human MIAPaCa2 cells at 50 uM by western blotting method relative to untreated control; assay type: functional, cell-based; conditions: MIA PaCa-2
[21] = Reduction in HSP90 protein expression in human MIAPaCa2 cells at 50 uM by western blotting method relative to untreated control; assay type: functional, cell-based; conditions: MIA PaCa-2
[22] = Reduction in HSP70 protein expression in human MIAPaCa2 cells at 50 uM by western blotting method relative to untreated control; assay type: functional, cell-based; conditions: MIA PaCa-2
[23] = Reduction in HSP40 protein expression in human MIAPaCa2 cells at 50 uM by western blotting method relative to untreated control; assay type: functional, cell-based; conditions: MIA PaCa-2
[24] = Reduction in HSP27 protein expression in human MIAPaCa2 cells at 50 uM by western blotting method relative to untreated control; assay type: functional, cell-based; conditions: MIA PaCa-2
HCT-116 [25] = assay: Induction of apoptosis in human HCT116 cells at 50 uM after 24 hrs by annexin V and 7-AAD staining based flow cytometry; assay type: functional
HCT-116 [26] = assay: Induction of apoptosis in human HCT116 cells assessed as caspase 3/7 activation at 50 uM after 24 hrs by luminometry; assay type: functional
MIA PaCa-2 [27] = assay: Induction of apoptosis in human MIAPaCa2 cells assessed as caspase 3/7 activation at 50 uM after 24 hrs by luminometry; assay type: functional
HCT-116 [28] = assay: Induction of cell cycle arrest in human HCT116 cells assessed as accumulation at G0/G1 phase at 5 uM after 24 hrs by propidium iodide staining based cytometry; assay type: functional
MIA PaCa-2 [29] = assay: Induction of cell cycle arrest in human MIAPaCa2 cells assessed as accumulation at G0/G1 phase at 5 uM after 24 hrs by propidium iodide staining based cytometry; assay type: functional
[30] = biological target: Heat shock protein HSP 90-beta (Oryctolagus cuniculus) (UniProt P30947); assay: Inhibition of HSP90 in rabbit reticulocyte lysates at 5 uM pre-incubated for 2 hrs by firefly luciferase protein re-folding assay
[31] = 80% EtOH/20% water, read-out: solubility

Heat shock protein HSP 90-beta (Oryctolagus cuniculus), sequence (P30947 whole entry): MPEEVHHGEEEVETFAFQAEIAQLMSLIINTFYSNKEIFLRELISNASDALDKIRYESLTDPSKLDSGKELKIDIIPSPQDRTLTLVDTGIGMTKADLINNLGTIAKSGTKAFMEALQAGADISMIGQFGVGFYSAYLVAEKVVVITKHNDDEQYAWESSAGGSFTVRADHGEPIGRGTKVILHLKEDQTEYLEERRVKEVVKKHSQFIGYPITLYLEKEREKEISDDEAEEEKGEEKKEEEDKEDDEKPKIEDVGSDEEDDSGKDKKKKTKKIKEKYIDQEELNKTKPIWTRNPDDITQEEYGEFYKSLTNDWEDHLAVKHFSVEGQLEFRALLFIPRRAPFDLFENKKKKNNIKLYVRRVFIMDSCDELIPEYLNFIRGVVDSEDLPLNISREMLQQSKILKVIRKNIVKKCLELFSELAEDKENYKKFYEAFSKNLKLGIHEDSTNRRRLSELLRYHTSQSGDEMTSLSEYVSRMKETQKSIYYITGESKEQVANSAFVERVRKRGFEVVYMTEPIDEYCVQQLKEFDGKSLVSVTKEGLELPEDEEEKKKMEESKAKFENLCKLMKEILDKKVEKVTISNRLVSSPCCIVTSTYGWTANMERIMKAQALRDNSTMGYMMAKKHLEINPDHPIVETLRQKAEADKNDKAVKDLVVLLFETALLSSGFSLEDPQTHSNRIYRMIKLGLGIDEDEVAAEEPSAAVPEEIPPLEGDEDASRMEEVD

Question: Which results are given for `CC(C)C[C@@H]1NC(=O)[C@H](C(C)C)N(C)C(=O)[C@@H](CC(C)C)NC(=O)[C@@H](Cc2ccncc2)NC(=O)[C@@H](C(c2ccccc2)c2ccccc2)NC1=O`?
Answer: IC50 [1]: 15.7 µM; IC50 [2]: 18.5 µM

Question: With `CC(C)C[C@@H]1NC(=O)[C@H](C(C)C)N(C)C(=O)[C@@H](CC(C)C)NC(=O)[C@@H](Cc2cscn2)NC(=O)[C@@H](C(c2ccccc2)c2ccccc2)NC1=O` (HELM PEPTIDE1{L.[O=C([C@H](N[*:1])C(c1ccccc1)c1ccccc1)[*:2]].[O=C([C@@H](Cc1cscn1)N[*:1])[*:2]].[dL].[meV]}$PEPTIDE1,PEPTIDE1,1:R1-5:R2$$$V2.0) as the compound, how does the IC50 [1] read?
Answer: 5 µM

Question: And the IC50 [2]?
Answer: 5.5 µM

Question: What about the solubility ([3]; buffer) of the same compound?
Answer: 9500 µg/mL (≈ 13.3 mM)

Question: And the inhibition [4]?
Answer: 42%

Question: And the inhibition [5]?
Answer: Active

Question: And the inhibition [6]?
Answer: Active

Question: What about the inhibition [7] of the same compound?
Answer: Active

Question: And the inhibition [8]?
Answer: Active

Question: And the inhibition [9]?
Answer: Active

Question: And the inhibition [10]?
Answer: Active

Question: What about the inhibition [11] of the same compound?
Answer: Active

Question: What about the inhibition [12] of the same compound?
Answer: Active

Question: What about the inhibition [13] of the same compound?
Answer: Active

Question: And the inhibition [14]?
Answer: Active

Question: And the fold change (FC) [15]?
Answer: 2

Question: And the fold change (FC) [16]?
Answer: 2

Question: What about the fold change (FC) [17] of the same compound?
Answer: 2

Question: And the fold change (FC) [18]?
Answer: 2

Question: What about the fold change (FC) [19] of the same compound?
Answer: 2

Question: And the fold change (FC) [20]?
Answer: 2

Question: And the fold change (FC) [21]?
Answer: 2

Question: And the fold change (FC) [22]?
Answer: 2

Question: And the fold change (FC) [23]?
Answer: 2

Question: And the fold change (FC) [24]?
Answer: 2

Question: What about the Activity (HCT-116 [25]) of the same compound?
Answer: 75%

Question: And the “fold change (FC)” value (HCT-116 [26])?
Answer: 4

Question: What about the “fold change (FC)” value (MIA PaCa-2 [27]) of the same compound?
Answer: 4

Question: And the Activity (HCT-116 [28])?
Answer: Active

Question: And the Activity (MIA PaCa-2 [29])?
Answer: Active

Question: Which IC50 [1] does the source give for `CC(C)C[C@@H]1NC(=O)[C@H](C(C)C)N(C)C(=O)[C@@H](CC(C)C)NC(=O)[C@@H](Cc2ccccc2)NC(=O)[C@@H]([C@H](OCc2ccccc2)c2ccccc2)NC1=O` (HELM PEPTIDE1{L.[O=C([C@H](N[*:1])[C@H](OCc1ccccc1)c1ccccc1)[*:2]].[dF].[dL].[meV]}$PEPTIDE1,PEPTIDE1,1:R1-5:R2$$$V2.0) here?
Answer: 7.4 µM

Question: What about the IC50 [2] of the same compound?
Answer: 7.8 µM

Question: And the solubility [3, 31]?
Answer: 5200 µg/mL (≈ 7.03 mM)

Question: What about the inhibition [30] of the same compound?
Answer: 25%

Question: With `CC(C)C[C@@H]1NC(=O)[C@H](C(C)C)N(C)C(=O)[C@@H](CC(C)C)NC(=O)[C@@H](Cc2ccccc2)NC(=O)[C@@H](C(c2ccccc2)c2ccccc2)NC1=O` as the compound, how does the IC50 [1] read?
Answer: 7.6 µM

Question: And the IC50 [2]?
Answer: 12.8 µM

Question: What about the solubility [3, 31] of the same compound?
Answer: 2100 µg/mL (≈ 2.96 mM)

Question: For `CC(C)C[C@@H]1NC(=O)[C@H](C(C)C)N(C)C(=O)[C@@H](CC(C)C)NC(=O)[C@@H](Cc2ccccn2)NC(=O)[C@@H](C(c2ccccc2)c2ccccc2)NC1=O`, which IC50 [1] is on record?
Answer: 18.1 µM

Question: What about the IC50 [2] of the same compound?
Answer: 23.6 µM
